Tests used:
[1] = system: Plasmodium falciparum; test: Antiplasmodial activity against CQ-resistance Plasmodium falciparum W2 infected in A+ human blood assessed as reduction in parasite growth measured after 72 hrs by HRP2 ELISA; assay type: functional, organism-based
In short: (§1)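 IC50s against P. falciparum chloroquine-susceptible 3D7 and chloroquine-resistant W2 strains, each tested separately. Values are the mean and standard deviation of 6 to 9 independent experiments.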

[2] = system: Plasmodium falciparum; test: Antiplasmodial activity against CQ-susceptible Plasmodium falciparum 3D7 infected in A+ human blood assessed as reduction in parasite growth measured after 72 hrs by HRP2 ELISA; assay type: functional, organism-based; conditions: 3D7, Blood; in short: as §1
[3] = Resistance index, ratio of IC50 for antiplasmodial activity against CQ-resistance Plasmodium falciparum W2 infected in A+ human blood to IC50 for antiplasmodial activity against CQ-susceptible Plasmodium falciparum 3D7 infected in A+ human blood; assay type: functional
In short: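 Resistance index calculated as IC50 against W2 divided by IC50 against 3D7, using the in vitro antiplasmodial IC50s measured for each strain.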

[4] = Selectivity index, ratio of IC50 for cytotoxicity against African green monkey Vero cells to IC50 for antiplasmodial activity against CQ-susceptible Plasmodium falciparum 3D7 infected in A+ human blood assessed as reduction in parasite growth measured after 72 hrs by HRP2 ELISA; assay type: toxicity, cell-based; conditions: read-out: Selectivity Index
In short: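 Selectivity index calculated as the IC50 for cytotoxicity on Vero cells divided by the antiplasmodial IC50 against the 3D7 strain.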

[5] = Selectivity index, ratio of IC50 for cytotoxicity against African green monkey Vero cells to IC50 for antiplasmodial activity against CQ-resistance Plasmodium falciparum W2 infected in A+ human blood assessed as reduction in parasite growth measured after 72 hrs by HRP2 ELISA; assay type: toxicity, cell-based; conditions: read-out: Selectivity Index
In short: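 Selectivity index calculated as the IC50 for cytotoxicity on Vero cells divided by the antiplasmodial IC50 against the W2 strain.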

[6] = Cytotoxicity against African green monkey Vero cells; assay type: toxicity, cell-based; conditions: African green monkey (Chlorocebus sabaeus)

Row | Compound | IC50 [1] | IC50 [2] | Ratio IC50 [3] | selectivity ratio at 72 h [4] | selectivity ratio at 72 h [5] | IC50 [6]
1 | Cc1cc(NCCNc2cc(C)nc3ncnn23)n2ncnc2n1 | 53.8 µM | 52.2 µM | 1.03 |  |  | 
2 | Cc1cc(NCCCNc2ccnc3cc(Cl)ccc23)n2ncnc2n1 | 0.49 µM | 0.62 µM | 0.79 | 291 | 369 | 181 µM
3 | Cc1cc(N2CCN(c3ccnc4cc(Cl)ccc34)CC2)n2ncnc2n1 | 12.9 µM | 12.6 µM | 1.02 |  |  | 
4 | Cc1cc(NCCNc2ccnc3cc(Cl)ccc23)n2ncnc2n1 | 10.8 µM | 9 µM | 1.2 |  |  | 
5 | Cc1cc(NCCCCCCCCNc2ccnc3cc(Cl)ccc23)n2ncnc2n1 | 0.2 µM | 0.17 µM | 1.18 | 2060 | 1750 | 351 µM
6 | Cc1cc(NCCCCCCNc2ccnc3cc(Cl)ccc23)n2ncnc2n1 | 0.28 µM | 0.3 µM | 0.93 | 1040 | 1110 | 311 µM
7 | Cc1cc(NCCCCNc2ccnc3cc(Cl)ccc23)n2ncnc2n1 | 0.42 µM | 0.27 µM | 1.56 | 927 | 596 | 250 µM
8 | Cc1cc(NCCCCCCNc2cc(C)nc3ncnn23)n2ncnc2n1 | 11.3 µM | 11.6 µM | 0.97 |  |  | 
9 | Cc1cc(NCCCCCCCCNc2cc(C)nc3ncnn23)n2ncnc2n1 | 49.4 µM | 45.8 µM | 1.08 |  |  | 
10 | Cc1cc(NCCCNc2cc(C)nc3ncnn23)n2ncnc2n1 | 49.1 µM | 47.3 µM | 1.03 |  |  | 
11 | Cc1cc(NCCCCNc2cc(C)nc3ncnn23)n2ncnc2n1 | 11.8 µM | 12.5 µM | 0.94 |  |  | 
